Laboratory results published in ChEMBL document CHEMBL4321838, “Drug Design Targeting T-Cell Factor-Driven Epithelial-Mesenchymal Transition as a Therapeutic Strategy for Colorectal Cancer” (J Med Chem, 2019).
In brackets after ≈: the same amount, converted by molar mass. Activity calls are given as the source filed them.

Tests used:
[1] = biological target: T1, DNA topoisomerase 2-alpha (Homo sapiens, UniProt P11388); assay: Inhibition of human topoisomerase 2alpha mediated decatenation at 30 uM using kDNA as susbtrate preincubated for 20 mins followed by substrate and ATP addition and measured after 1 hr by ethidium bromide staining based gel electrophoresis method relative to control
T1 sequence (P11388 whole entry): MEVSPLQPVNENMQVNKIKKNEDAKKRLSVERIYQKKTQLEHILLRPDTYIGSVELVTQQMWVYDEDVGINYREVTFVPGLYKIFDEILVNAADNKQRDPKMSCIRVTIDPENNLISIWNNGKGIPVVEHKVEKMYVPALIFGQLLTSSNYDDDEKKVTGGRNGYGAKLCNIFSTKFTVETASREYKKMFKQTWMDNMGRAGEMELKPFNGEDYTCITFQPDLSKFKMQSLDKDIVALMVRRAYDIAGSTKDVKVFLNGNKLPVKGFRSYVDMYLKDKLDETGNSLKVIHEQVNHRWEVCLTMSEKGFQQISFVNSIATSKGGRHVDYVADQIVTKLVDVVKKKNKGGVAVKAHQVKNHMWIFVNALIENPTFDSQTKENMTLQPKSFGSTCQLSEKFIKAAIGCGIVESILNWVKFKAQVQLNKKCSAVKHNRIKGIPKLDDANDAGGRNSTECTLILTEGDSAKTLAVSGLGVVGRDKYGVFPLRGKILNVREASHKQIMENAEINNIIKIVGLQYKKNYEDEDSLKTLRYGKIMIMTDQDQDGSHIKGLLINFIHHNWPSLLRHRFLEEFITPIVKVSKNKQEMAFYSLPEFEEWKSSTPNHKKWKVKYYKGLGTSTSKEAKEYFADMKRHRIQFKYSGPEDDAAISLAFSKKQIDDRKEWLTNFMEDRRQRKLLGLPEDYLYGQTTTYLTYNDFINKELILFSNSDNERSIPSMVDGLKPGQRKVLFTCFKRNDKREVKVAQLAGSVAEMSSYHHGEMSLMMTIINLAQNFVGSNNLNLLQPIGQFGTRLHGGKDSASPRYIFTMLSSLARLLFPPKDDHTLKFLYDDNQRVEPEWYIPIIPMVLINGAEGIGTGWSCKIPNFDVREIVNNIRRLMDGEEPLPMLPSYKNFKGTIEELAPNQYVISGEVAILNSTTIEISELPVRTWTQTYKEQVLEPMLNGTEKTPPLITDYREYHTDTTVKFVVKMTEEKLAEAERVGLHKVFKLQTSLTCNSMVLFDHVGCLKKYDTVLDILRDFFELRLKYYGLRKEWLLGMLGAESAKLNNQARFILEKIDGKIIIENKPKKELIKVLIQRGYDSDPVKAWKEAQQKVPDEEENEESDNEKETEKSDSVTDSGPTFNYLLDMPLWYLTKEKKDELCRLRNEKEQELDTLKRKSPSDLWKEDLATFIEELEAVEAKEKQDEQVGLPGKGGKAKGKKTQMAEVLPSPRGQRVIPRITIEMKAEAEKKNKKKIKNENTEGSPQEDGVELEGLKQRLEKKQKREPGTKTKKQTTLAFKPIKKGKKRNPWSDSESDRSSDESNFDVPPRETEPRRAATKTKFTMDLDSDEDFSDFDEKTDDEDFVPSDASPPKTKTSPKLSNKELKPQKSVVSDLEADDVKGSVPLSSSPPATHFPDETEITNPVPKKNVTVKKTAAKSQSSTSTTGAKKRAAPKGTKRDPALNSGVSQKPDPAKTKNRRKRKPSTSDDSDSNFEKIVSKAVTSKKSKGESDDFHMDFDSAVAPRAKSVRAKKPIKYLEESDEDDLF
Summary of the method: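 Human TOP2A (3 U) preincubated 20 min at 37 °C with compound at 30 μM in 1.2% DMSO. Reaction started with 2 mM ATP and 35 ng kDNA and run 1 h at 37 °C. Products resolved on 0.8% agarose in TBE with 0.2 μg/mL ethidium bromide; decatenated bands compared with vehicle.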

[2] = Aqueous solubility of compound in PBS at 1 mg after 18 hrs by UV based analysis; format: physicochemical
Summary of the method: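 Undissolved material removed by centrifugation at 5,000g for 45 min. UV absorption compared with a fully saturated 1-propanol solution; solubility derived by linear regression.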

[3] = Metabolic stability in CD-1 mouse inactive microsomes incubated for 1 hr by LC-MS/MS analysis; format: ADME, Microsome
[4] = Half life of terminal disposition phase in CD-1 mouse at 50 mg/kg, ip by LC-MS/MS analysis; format: ADME, organism-based; conditions: in vivo, read-out: t1/2lambda (converted)
Summary of the method: (§1)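 Female CD-1 mice, single IP injection at 50 mg/kg in 100% DMSO. Sampling from 0.25 to 24 h, three mice per time point (21 per compound). Heparinised blood was spun to plasma, mixed 1:1 with acidified acetonitrile (0.1% formic acid or 0.1% TFA depending on compound), centrifuged, then measured by LC-MS/MS.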

[5] = Half life in CD-1 mouse microsomes measured up to 1 hr by LC-MS analysis; format: ADME, Microsome
Summary of the method: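 Female CD-1 mouse liver microsomes (0.5 mg/mL), substrate 1 μg/mL and 1.5 mM NADPH in 0.1 M phosphate buffer pH 7.4 at 37 °C. Samples taken from 0 to 60 min and quenched with an equal volume of acetonitrile. Parent compound remaining measured by LC-MS/MS without internal standard.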

[6] = Cmax in CD-1 mouse at 50 mg/kg, ip by LC-MS/MS analysis; format: ADME, organism-based; design: dose 50 mg/kg, route intraperitoneal; conditions: in vivo; summary of the method: as §1
SW-620 [7] = assay: Antiinvasive activity in human SW620 organoids transduced with NucLight-Red virus assessed as inhibition of cell invasion at 10 uM incubated for 72 hrs and measured after 72 hrs by matrigel based fluorescence analysis; format: functional
Summary of the method: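 NucLight-Red-labelled SW620 organoids treated 72 h at 10 μM in 0.1% DMSO, then dissociated. 5,000 live cells per well seeded in 50% Matrigel in the upper chamber of a migration plate, 0.5% FBS above and 20% FBS below. Invading cells tracked by bottom-side fluorescence over days, six replicates per condition.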

SW-620 [8] = assay: Anticlonogenic activity against human SW620 cells assessed as loss of cancer stem cell stemness by measuring inhibition of colony formation at 10 uM incubated for 24 hrs followed by replating and measured after 7 days by clonogenic assay; format: functional, cell-based
[9] = biological target: T1, DNA topoisomerase 2-alpha; assay: Inhibition of topoisomerase 2alpha dependent TCF transcription in human SW620 organoids transduced with TOPflash luminescent reporter after 72 hrs by luciferase based TOPFlash reporter gene assay
Summary of the method: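 SW620 cells stably carrying pCDH-TOPflash-luc grown as organoids: 5,000 cells per U-bottom well in phenol red-free RPMI with 5% FBS and 2% Matrigel, 72 h. Inhibitor then applied 72 h. One-Glo luciferase and CellTiter-Glo 3D added 1:1. Luciferase signal normalised to viability, then to DMSO controls.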

Mus musculus = assay: Apparent volume of drug distribution in CD-1 mouse at 50 mg/kg, ip by LC-MS/MS analysis; format: ADME, organism-based; conditions: in vivo; summary of the method: as §1
[10] = Drug metabolism in CD-1 mouse active microsomes assessed as CYP450-mediated oxidative phase 1 metabolite formation measured within 30 mins by LC-MS/MS analysis; format: ADME; conditions: 0.5 h
[11] = Drug metabolism in CD-1 mouse active microsomes assessed as metabolite formation at rate of first-order kinetics by LC-MS/MS analysis; format: ADME, Microsome
[12] = Clearance in CD-1 mouse at 50 mg/kg, ip by LC-MS/MS analysis; format: ADME, organism-based; conditions: in vivo; summary of the method: as §1
SW-620 [13] = assay: Cytotoxicity against human SW620 organoids assessed as cell death with loss of membrane integrity after 72 hrs by CellTox Green assay; format: functional, cell-based; conditions: SW-620, 72 h
Summary of the method: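 SW620 tumor organoids exposed 72 h to inhibitor over 0–40 μM together with CellTox Green Express (0.5X). Whole-well mean fluorescence imaged (ex 488, em 500–550 nm). Normalised to lysis buffer as 0% viability and 0.4% DMSO as 100% viability.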

[14] = AUC(0 to t) in CD-1 mouse at 50 mg/kg, ip by LC-MS/MS analysis; format: ADME, organism-based; conditions: in vivo; summary of the method: as §1
[15] = Tmax in CD-1 mouse at 50 mg/kg, ip by LC-MS/MS analysis; format: ADME, organism-based; conditions: in vivo; summary of the method: as §1
SW-620 [16] = assay: Cytotoxicity against human SW620 organoids assessed as growth inhibition at 10 uM after 72 hrs by brightfield imaging of organoid volume
[17] = biological target: T1, DNA topoisomerase 2-alpha; assay: Inhibition of topoisomerase 2alpha in human SW620 organoids transfected with VimPro-GFP reporter assessed as reversion of epithelial-mesenchymal transition by measuring reduction in vimentin expression up to 40 uM after 72 hrs by Hoechst 33342 staining based GFP reporter gene assay
Summary of the method: (§2)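 SW620 cells stably carrying VimPro-GFP or EcadPro-mCherry (puromycin selected) grown as organoids and dosed 72 h. Stained with 16 μM Hoechst 33342 for 1 h and imaged as 15 z-layers, 26.5 μm apart. Nuclei segmented and GFP- or mCherry-positive cells counted above background thresholds. Percent positive cells normalised to DMSO.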

SW-620 [18] = assay: Induction of early stage cell death in human SW620 organoids transfected with EcadPro-RFP reporter assessed as loss of RFP reporter activity at 40 uM at after 72 hrs by Hoechst 33342 staining based mCherryRFP reporter gene assay; conditions: sw-620, 72 h
[19] = biological target: T1, DNA topoisomerase 2-alpha; assay: Inhibition of topoisomerase 2alpha in human SW620 organoids transfected with EcadPro-RFP reporter assessed as reversion of epithelial-mesenchymal transition by measuring increase in E-cadherin expression up to 40 uM after 72 hrs by Hoechst 33342 staining based mCherryRFP reporter gene assay; summary of the method: as §2
SW-620 [20] = assay: Induction of apoptosis in human SW620 organoids assessed as increase in cleaved caspase 3/7 level at 40 uM after 72 hrs by caspase-glo 3/7 luminescence assay relative to control; format: functional
Summary of the method: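 SW620 cells, 2,000 per well in 384-well ultra-low attachment plates with 2% Matrigel, grown 72 h into organoids, then dosed 72 h. Caspase-Glo 3/7 reagent added 1:1 and shaken 30 min; luminescence read. Staurosporine served as positive control and 0.4% DMSO as negative control.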

[21] = biological target: T1, DNA topoisomerase 2-alpha; assay: Inhibition of human topoisomerase 2alpha mediated decatenation using kDNA as susbtrate preincubated for 20 mins followed by substrate and ATP addition and measured after 1 hr by ethidium bromide staining based gel electrophoresis method
Summary of the method: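 IC50 from decatenation gels: TOP2A at 4 U per reaction, compound as 2-fold serial dilutions from 58.6 nM to 30 μM, 20 min preincubation. Then 2 mM ATP plus 35 ng kDNA for 1 h at 37 °C. Gels were 0.8% agarose with ethidium bromide, with decatenated and catenated DNA marker lanes.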

CC(C)(C)C(=O)Nc1ccc2c(-c3cc(F)ccc3O)ccnc2c1O
inhibition [1]: 0%

CC(=O)Nc1ccc2c(-c3cc4ccccc4o3)ccnc2c1O
solubility thermodynamic at 18 h [2]: 28 µg/mL (≈ 88 µM)
Stability [3]: Stable
inhibition [1]: 100%
half-life [4]: 266 min
t1/2 [5]: > 60 min
Cmax [6]: 707 ng/mL
inhibition (SW-620 [7]): Active
inhibition (SW-620 [8]): Active
IC50 [9]: 1 µM
Vz (Mus musculus): 108.9 L/kg
Drug metabolism [10]: Metabolite_Notdetected
Drug metabolism [11]: Metabolite_Detected
CL/F [12]: 283 mL/min/kg
EC50 (SW-620 [13]): > 30 µM
AUC(0-t) [14]: 2840 ng·h/mL
Tmax [15]: 15 min

O=C(CCN1CCOCC1)Nc1ccc2c(-c3cc4ccccc4o3)ccnc2c1O
solubility thermodynamic at 18 h [2]: 1160 µg/mL (≈ 2780 µM)
Stability [3]: Stable
inhibition [1]: 83%
half-life [4]: 358 min
t1/2 [5]: 14 min
Cmax [6]: 6830 ng/mL
inhibition (SW-620 [7]): Active
inhibition (SW-620 [8]): Active
IC50 [9]: 2.5 µM
Vz (Mus musculus): 32 L/kg
Drug metabolism [10]: Metabolite_Notdetected
Drug metabolism [11]: Metabolite_Detected
CL/F [12]: 61.8 mL/min/kg
EC50 (SW-620 [13]): 17.4 µM
AUC(0-t) [14]: 12900 ng·h/mL
Tmax [15]: 15 min

O=C(CN1CCOCC1)Nc1ccc2c(-c3cc4ccccc4o3)ccnc2c1O
solubility thermodynamic at 18 h [2]: 45 µg/mL (≈ 112 µM)
Stability [3]: Stable
inhibition [1]: 100%
half-life [4]: 350 min
t1/2 [5]: 30.18 min
Cmax [6]: 1980 ng/mL
IC50 [9]: 1.1 µM
Vz (Mus musculus): 69.3 L/kg
growth inhibition (GI) (SW-620 [16]): Active
Drug metabolism [10]: Metabolite_Notdetected
Drug metabolism [11]: Metabolite_Detected
inhibition [17]: Active
CL/F [12]: 137 mL/min/kg
EC50 (SW-620 [13]): 22 µM
Activity (SW-620 [18]): Active
inhibition [19]: Active
fold change (FC) (SW-620 [20]): 3
AUC(0-t) [14]: 5890 ng·h/mL
Tmax [15]: 15 min

O=C(CN1CCOCC1)Nc1ccc2c(-c3cc(F)ccc3O)ccnc2c1O
inhibition [1]: 4%

CC(=O)Nc1ccc2c(-c3ccc(F)cc3)ccnc2c1O
inhibition [1]: 1%

CC(=O)Nc1cccc(-c2ccnc3c(O)c(NC(C)=O)ccc23)c1
inhibition [1]: 3%

CC(=O)Nc1ccc2c(-c3cncnc3)ccnc2c1O
inhibition [1]: 0%

CC(=O)Nc1ccc2c(-c3cc(Cl)ccc3O)ccnc2c1O
inhibition [1]: 0%

CC(=O)Nc1ccc2c(-c3ccc(C(F)(F)F)cc3)ccnc2c1O
inhibition [1]: 97%

CC(=O)Nc1ccc2c(-c3cccc(O)c3)ccnc2c1O
inhibition [1]: 0%

COc1c(NC(C)=O)ccc2c(-c3cc(F)ccc3O)ccnc12
inhibition [1]: 0%

CC(=O)Nc1ccccc1-c1ccnc2c(O)c(NC(C)=O)ccc12
inhibition [1]: 1%

CC(C)(C)C(=O)Nc1ccc2c(-c3ccccc3)ccnc2c1O
inhibition [1]: 97%
IC50 [21]: 1.3 µM
inhibition (SW-620 [7]): Active
inhibition (SW-620 [8]): Active
IC50 [9]: 4.7 µM
EC50 (SW-620 [13]): > 30 µM
